Legend:
Assay type in all cases: biochemical
human recombinant PRMT1 = human recombinant PRMT1 (Homo sapiens, UniProt Q99873); experiment: PRMT1 single-point radioactive methylation assay; conditions: compared with the unmodified peptide
PRMT8 [1] = biological target: T1, PRMT8 (Homo sapiens, UniProt Q9NR22); experiment: PRMT8 single-point radioactive methylation assay; conditions: compared with the unmodified peptide
[2] = biological target: T2, truncated PRMT3 (residues 211–531) (Homo sapiens, UniProt O60678); experiment: PRMT3 steady-state kinetics, radioactive filter-binding methylation assay
T2 sequence (O60678 211-531): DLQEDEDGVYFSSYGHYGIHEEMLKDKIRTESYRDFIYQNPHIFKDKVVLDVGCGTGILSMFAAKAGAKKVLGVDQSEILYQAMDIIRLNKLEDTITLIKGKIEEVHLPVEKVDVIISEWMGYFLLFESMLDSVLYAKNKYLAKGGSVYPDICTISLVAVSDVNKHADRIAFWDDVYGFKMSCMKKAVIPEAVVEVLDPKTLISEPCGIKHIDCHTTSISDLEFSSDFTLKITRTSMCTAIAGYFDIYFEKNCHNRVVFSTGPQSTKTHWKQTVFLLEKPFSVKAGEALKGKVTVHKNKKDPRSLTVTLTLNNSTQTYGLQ
Method in brief: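 E. coli-expressed His-tagged PRMT3 (residues 211–531) was used. Reactions in 50 mM HEPES pH 8, 10 mM NaCl, 0.5 mM EDTA, 0.5 mM DTT contained 0.25–8 μM N-acetylated H4(1–20) peptide (unmodified, K5me or K5ac). Products were P81 filter-bound, washed with NaHCO3 pH 9 and scintillation-counted. Rates (product/[E] per min) were fitted to the Hill or Michaelis-Menten equation, at least duplicate.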

PRMT8 [3] = biological target: T1, PRMT8; experiment: PRMT8 steady-state kinetics, radioactive filter-binding methylation assay; conditions: 0.05 μM PRMT8, 15 μM [14C]-SAM, 35 min, 30 °C; data not shown
Method in brief: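 Recombinant His-tagged PRMT8 was expressed in E. coli BL21(DE3) and Ni-NTA purified. Reactions were run in 50 mM HEPES pH 8, 10 mM NaCl, 0.5 mM EDTA, 0.5 mM DTT with 0.25–16 μM N-acetylated H4(1–20) peptide (unmodified, K5me or K5ac), initiated with enzyme. They were isopropanol-quenched, P81 filter-bound, washed with NaHCO3 pH 9 and scintillation-counted against [14C]-SAM reference. Rates were Hill-fitted, at least duplicate.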

[4] = biological target: T2, truncated PRMT3 (residues 211–531); experiment: PRMT3 single-point radioactive methylation assay; conditions: 0.05 μM PRMT3, 5 μM [14C]-SAM, 10 μM peptide, 30 °C, 35 min

T1 sequence (Q9NR22 whole entry, the tested form may be a part): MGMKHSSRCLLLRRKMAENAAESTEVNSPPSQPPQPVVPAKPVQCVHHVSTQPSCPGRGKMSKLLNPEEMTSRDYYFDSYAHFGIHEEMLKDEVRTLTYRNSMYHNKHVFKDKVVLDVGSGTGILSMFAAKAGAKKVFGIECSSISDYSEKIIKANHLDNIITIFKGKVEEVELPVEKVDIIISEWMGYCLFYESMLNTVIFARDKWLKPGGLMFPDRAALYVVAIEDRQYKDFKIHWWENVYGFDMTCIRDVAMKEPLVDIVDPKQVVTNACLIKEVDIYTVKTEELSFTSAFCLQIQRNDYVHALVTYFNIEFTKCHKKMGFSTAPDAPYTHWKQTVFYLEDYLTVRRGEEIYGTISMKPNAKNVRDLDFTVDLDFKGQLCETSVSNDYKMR
human recombinant PRMT1, sequence (Q99873 whole entry): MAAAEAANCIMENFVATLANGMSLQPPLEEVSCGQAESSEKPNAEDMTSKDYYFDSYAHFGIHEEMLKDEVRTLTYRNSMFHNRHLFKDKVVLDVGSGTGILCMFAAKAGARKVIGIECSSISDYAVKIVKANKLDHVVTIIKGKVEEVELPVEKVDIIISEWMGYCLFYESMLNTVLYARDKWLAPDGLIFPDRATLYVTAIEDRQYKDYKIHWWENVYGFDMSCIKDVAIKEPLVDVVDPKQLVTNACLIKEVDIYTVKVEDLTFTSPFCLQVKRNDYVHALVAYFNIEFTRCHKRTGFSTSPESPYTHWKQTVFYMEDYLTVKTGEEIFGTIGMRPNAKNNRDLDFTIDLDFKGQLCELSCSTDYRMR

Ac-H4(1-21): N-terminally acetylated histone H4 peptide, residues 1-21
effect of the modification on arginine methylation by PRMT1 (human recombinant PRMT1): did not strongly affect arginine methylation
effect of the modification on arginine methylation by PRMT8 (PRMT8 [1]): did not strongly affect arginine methylation

Ac-SGRGKacGGKGLGKGGAKRHRK [Ac-H4(1-20)K5ac]
increase of K0.5 in comparison to Ac-H4(1-20) ([2]; PRMT3, Hill fit): 2 fold

Ac-SGRGKmeGGKGLGKGGAKRHRK [Ac-H4(1-20)K5me]
peptide concentration above which substrate inhibition appeared ([2]; 0.05 μM PRMT3, 15 μM [14C]-SAM, 35 min, 30 °C, data not shown): above 8 μM
increase of kcat in comparison to Ac-H4(1-20) ([2]; PRMT3, Hill fit): 3 fold
catalytic efficiency higher than Ac-H4(1-20) ([2]; PRMT3, kcat/K0.5): ~4 fold
peptide concentration above which substrate inhibition appeared (PRMT8 [3]): above 4 μM
increase in arginine methylation in comparison to Ac-H4(1-20) [4]: over 5 fold
